Test results taken from ChEMBL document CHEMBL1155804, “Brominated diterpenes with antibacterial activity from the red alga Sphaerococcus coronopifolius” (2008).
In brackets after ≈: the same amount, converted by molar mass.

Key:
Format in all cases: functional
Staphylococcus aureus [1] = test: Antibacterial activity against Staphylococcus aureus […] expressing MsrA macrolide efflux pump after 18 hrs by MTT assay
Summary of the method: (§1)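 Broth microdilution MIC in Mueller-Hinton broth supplemented to 20 mg/L Ca2+ and 10 mg/L Mg2+. Overnight cultures were adjusted in 0.9% saline to 5 × 10^5 cfu against a McFarland standard, and the sample was serially diluted in broth. Plates included growth, sterile and 3.125% DMSO controls and were incubated 18 h at 37 °C. MICs were determined in duplicate.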

Staphylococcus aureus [2] = test: Antibacterial activity against Staphylococcus aureus 1199B overexpressing NorA efflux pump after 18 hrs by MTT assay; summary of the method: as §1
Staphylococcus aureus [3] = test: Antibacterial activity against epidemic methicillin-resistant Staphylococcus aureus 16 expressing mecA after 18 hrs by MTT assay; summary of the method: as §1
Staphylococcus aureus [4] = test: Antibacterial activity against methicillin-resistant Staphylococcus aureus XU212 expressing TetK efflux pump after 18 hrs by MTT assay; conditions: XU212, 18 h; summary of the method: as §1
Staphylococcus aureus [5] = test: Antibacterial activity against Staphylococcus aureus ATCC 25923 after 18 hrs by MTT assay; conditions: ATCC 25923, 18 h; summary of the method: as §1
Staphylococcus aureus [6] = test: Antibacterial activity against epidemic methicillin-resistant Staphylococcus aureus 15 after 18 hrs by MTT assay; summary of the method: as §1

Structure (SMILES)	MIC (Staphylococcus aureus [1]) [mg/L]	MIC (Staphylococcus aureus [2]) [mg/L]	MIC (Staphylococcus aureus [3]) [mg/L]	MIC (Staphylococcus aureus [4]) [mg/L]	MIC (Staphylococcus aureus [5]) [mg/L]	MIC (Staphylococcus aureus [6]) [mg/L]
CC(C)[C@@H]1CC[C@H](O)[C@H]2[C@H]3[C@](C)(CC[C@@]21CBr)[C@@H](Br)CC(=O)[C@]3(C)O	32 (≈ 66.6 µM)	32 (≈ 66.6 µM)	64 (≈ 133 µM)	32 (≈ 66.6 µM)	32 (≈ 66.6 µM)	128 (≈ 267 µM)
CC(C)[C@@H]1C[C@H](O)C=C2[C@H]3[C@](C)(CC[C@@]21CBr)[C@@H](Br)CC[C@@]3(C)O	16 (≈ 34.5 µM)	16 (≈ 34.5 µM)	16 (≈ 34.5 µM)	16 (≈ 34.5 µM)	16 (≈ 34.5 µM)	16 (≈ 34.5 µM)
CC(C)[C@@H]1CC[C@H](O)[C@H]2[C@H]3[C@](C)(CC[C@@]21CBr)[C@@H](Br)CC[C@]3(C)O	2 (≈ 4.29 µM)	1 (≈ 2.14 µM)	1 (≈ 2.14 µM)	2 (≈ 4.29 µM)	2 (≈ 4.29 µM)	2 (≈ 4.29 µM)
CC(C)[C@@H]1C[C@H](OO)C=C2[C@@H]3[C@](C)(O)[C@H](O)C[C@H](Br)[C@@]3(C)CC[C@@]21CBr	16 (≈ 32.2 µM)	16 (≈ 32.2 µM)	16 (≈ 32.2 µM)	16 (≈ 32.2 µM)	32 (≈ 64.5 µM)	16 (≈ 32.2 µM)
CC(C)[C@@H]1CC[C@H](O)[C@H]2[C@H]3[C@@](C)(C=CC(=O)[C@]3(C)O)CC[C@@]21CBr	1 (≈ 2.5 µM)	0.5 (≈ 1.25 µM)	0.25 (≈ 0.626 µM)	1 (≈ 2.5 µM)	0.5 (≈ 1.25 µM)	0.5 (≈ 1.25 µM)
CC(C)[C@@H]1C[C@H](OO)C=C2[C@@H]3[C@](C)(O)[C@@H](O)C[C@H](Br)[C@@]3(C)CC[C@@]21CBr	16 (≈ 32.2 µM)	16 (≈ 32.2 µM)	16 (≈ 32.2 µM)	16 (≈ 32.2 µM)	32 (≈ 64.5 µM)	16 (≈ 32.2 µM)
CCn1cc(C(=O)O)c(=O)c2cc(F)c(N3CCNCC3)cc21 [NORFLOXACIN]	1 (≈ 3.13 µM)	32 (≈ 100 µM)	128 (≈ 401 µM)	8 (≈ 25.1 µM)	0.5 (≈ 1.57 µM)	0.5 (≈ 1.57 µM)
